Laboratory results as given in paper PMC8374356 (Biochemistry and Biophysics Reports, 2021).

Columns and labels:
Type in all cases: cell-based, mouse
[1] = system: AIF; experiment: AIF nuclear translocation by immunocytochemistry; conditions: HT22 cells, 2 mM glutamate alone for up to 18 h
[2] = system: HT22 cells; experiment: Cell morphology by phase contrast microscopy; conditions: 50 μM peptide or 2 mM glutamate (positive control), 24 h
[3] = system: HT22 cells; experiment: Immunofluorescent staining of ssDNA; conditions: 2 mM glutamate alone for 18 h
Method in brief: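 HT22 cells on cover glass (5 × 10⁴ cells/well, 24 h) exposed to 2 mM L-glutamate in fresh medium for 18 h. Fixed in 4% paraformaldehyde (pH 7.4, 4 °C, 30 min), acetone-permeabilised, goat-serum blocked. Rabbit anti-ssDNA (1:200, 4 °C overnight), Alexa 594 secondary with DAPI. Confocal imaging; ssDNA-positive cells counted over total nuclei. At least three repeats, mean ± SD, ANOVA/Tukey-Kramer.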

[4] = system: HT22 cells; experiment: TUNEL assay of glutamate-induced oxytosis; conditions: 2 mM glutamate alone for 18 h, normalized by nuclei count

cell morphology [2]: induced cell detachment and shrinkage
SMILES: N[C@@H](CCC(=O)O)C(=O)O [glutamate, L-glutamate]
AIF localization [1]: induced diffuse localization of AIF in both cytoplasm and nucleus | ssDNA-positive cells [3]: 40% | TUNEL-positive cells [4]: up to 73%
